Experimental findings from ChEMBL document CHEMBL1153606, “Microwave assisted synthesis of new indophenazine 1,3,5-trisubstruted pyrazoline derivatives of benzofuran and their antimicrobial activity” (2009) are described below.

The subject of assay [1] is Streptococcus agalactiae. The assay can be described thus: Antibacterial activity against multidrug-resistant Streptococcus agalactiae after 24 hrs by broth microdilution method. In kind it is functional. Summed up: (§1)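 MIC was determined in Mueller–Hinton broth.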
Assay [2] concerns Staphylococcus aureus. Description: Antibacterial activity against multidrug-resistant Staphylococcus aureus after 24 hrs by broth microdilution method. The class given is functional. The essentials: as §1
Assay [3] has as its system Salmonella enterica subsp. enterica. The assay can be described thus: Antibacterial activity against multidrug-resistant Salmonella typhi after 20 hrs by cylinder and well method. The class given is functional, Salmonella enterica subsp. enterica serovar Typhi. The essentials: (§2)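 Agar diffusion assay: organisms grown overnight on 2% agar with 5% sheep blood under 10% CO2. Inocula were diluted in Ringer solution, treated in Todd–Hewitt medium and spread on agar plates. Drug spots were applied, with about 5 × 10^3 CFU/spot. Plates were held at 37 °C for 20 h. Inhibition zones were read in mm against standard drugs and vehicle.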

Assay [4] concerns Escherichia coli. The assay can be described thus: Antibacterial activity against multidrug-resistant Escherichia coli after 20 hrs by cylinder and well method. The class given is functional. The essentials: as §2
Assay [5] has as its system Streptococcus pneumoniae. Description: Antibacterial activity against multidrug-resistant Streptococcus pneumoniae after 20 hrs by cylinder and well method. In kind it is functional. The essentials:
as §2

In assay [6] the test system is Streptococcus pneumoniae. Description: Antibacterial activity against multidrug-resistant Streptococcus pneumoniae after 24 hrs by broth microdilution method. The class given is functional. The essentials: as §1
Assay [7] concerns Escherichia coli. Description: Antibacterial activity against multidrug-resistant Escherichia coli broth after 24 hrs by broth microdilution method. The class given is functional. Summed up: as §1
The subject of assay [8] is Pseudomonas aeruginosa. The assay can be described thus: Antibacterial activity against multidrug-resistant Pseudomonas aeruginosa after 20 hrs by cylinder and well method. In kind it is functional. Summed up:
as §2

Assay [9] deals with Pseudomonas aeruginosa. The assay can be described thus: Antibacterial activity against multidrug-resistant Pseudomonas aeruginosa after 24 hrs by broth microdilution method. The class given is functional. The essentials:
as §1

Assay [10] relates to Streptococcus agalactiae. The assay can be described thus: Antibacterial activity against multidrug-resistant Streptococcus agalactiae after 20 hrs by cylinder and well method. The class given is functional. Summed up:
as §2

Assay [11] deals with Staphylococcus aureus. The assay can be described thus: Antibacterial activity against multidrug-resistant Staphylococcus aureus after 20 hrs by cylinder and well method. In kind it is functional. Summed up: as §2
Assay [12] relates to Streptococcus pyogenes. Description: Antibacterial activity against multidrug-resistant Streptococcus pyogenes after 24 hrs by broth microdilution method. In kind it is functional. The essentials:
as §1

The test system of assay [13] is Salmonella enterica subsp. enterica. Description: Antibacterial activity against multidrug-resistant Salmonella typhi after 24 hrs by broth microdilution method. The class given is functional, Salmonella enterica subsp. enterica serovar Typhi. Summed up:
as §1

For another assay, the system named is Candida albicans. The assay can be described thus: Antifungal activity against Candida albicans after 30 to 72 hrs by agar culture method. In kind it is functional, organism-based. Summed up:
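Agar well assay on C. albicans: compounds at a range of concentrations in DMF were loaded into 6 mm wells. Plates were incubated at 30 °C for 30–72 h. Inhibition zones were read in mm against standard drugs.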

Assay [14] concerns Streptococcus pyogenes. The assay can be described thus: Antibacterial activity against multidrug-resistant Streptococcus pyogenes after 20 hrs by cylinder and well method. The class given is functional. Summed up: as §2

Values after ≈ are worked out from the molar mass of the structure shown. Active and inactive are the calls of the source. The rule behind the calls is not given here.

Turning to `O=C(Cn1c2ccccc2c2nc3ccccc3nc21)N1N=C(c2cc3ccccc3o2)CC1c1ccccc1` (stereo not given), the MIC in the assay on Streptococcus agalactiae [1] stood at 28.5 µg/mL (≈ 54.6 µM); with Staphylococcus aureus [2] it was 2.5 µg/mL (≈ 4.79 µM); in the assay with Streptococcus pneumoniae [6], 2 µg/mL (≈ 3.83 µM); in the assay on Escherichia coli [7], 8 µg/mL (≈ 15.3 µM); in the assay on Pseudomonas aeruginosa [9], 15.5 µg/mL (≈ 29.7 µM); in the assay with Streptococcus pyogenes [12], 28.5 µg/mL (≈ 54.6 µM). In assay [13], the MIC stood at 17 µg/mL (≈ 32.6 µM). Further, the “inhibition zone (IZ)” value in [3] is given as 8 mm; in the assay on Escherichia coli [4], 14 mm; in the assay with Streptococcus pneumoniae [5], 20 mm; with Pseudomonas aeruginosa [8], 11 mm; with Streptococcus agalactiae [10], 8 mm; with Staphylococcus aureus [11], 16 mm. For the same molecule, the “inhibition zone (IZ)” value with Streptococcus pyogenes [14] was 12 mm. Besides, in the assay with Candida albicans, the result was inactive.

For the molecule `O=C(Cn1c2ccccc2c2nc3ccccc3nc21)N1N=C(c2cc3ccccc3o2)CC1c1ccc(O)cc1` (stereo not given), the MIC was 32.5 µg/mL (≈ 60.5 µM) with Streptococcus agalactiae [1]; 6.5 µg/mL (≈ 12.1 µM) in the assay on Staphylococcus aureus [2]; 8.5 µg/mL (≈ 15.8 µM) with Streptococcus pneumoniae [6]; 14 µg/mL (≈ 26 µM) in the assay on Escherichia coli [7]; 26 µg/mL (≈ 48.4 µM) against Pseudomonas aeruginosa [9]; 20.5 µg/mL (≈ 38.1 µM) in the assay on Streptococcus pyogenes [12]. This molecule showed an MIC in assay [13] of 19.5 µg/mL (≈ 36.3 µM). In addition, the “inhibition zone (IZ)” value turned out to be 8 mm in assay [3]; 10 mm in the assay on Escherichia coli [4]; 12 mm in the assay on Streptococcus pneumoniae [5]; 8 mm with Pseudomonas aeruginosa [8]; 8 mm in the assay on Streptococcus agalactiae [10]; 14 mm in the assay with Staphylococcus aureus [11]. Besides, the “inhibition zone (IZ)” value in the assay on Streptococcus pyogenes [14] came out at 15 mm. In addition, the result in the assay with Candida albicans was inactive.

`O=C(Cn1c2ccccc2c2nc3ccccc3nc21)N1N=C(c2cc3ccccc3o2)CC1/C=C/c1ccccc1` (stereo not given): the MIC came to 22.5 µg/mL (≈ 41.1 µM) against Streptococcus agalactiae [1]; 4.5 µg/mL (≈ 8.22 µM) against Staphylococcus aureus [2]; 10 µg/mL (≈ 18.3 µM) against Streptococcus pneumoniae [6]; 20.5 µg/mL (≈ 37.4 µM) in the assay with Escherichia coli [7]; 18.5 µg/mL (≈ 33.8 µM) against Pseudomonas aeruginosa [9]; 26.5 µg/mL (≈ 48.4 µM) against Streptococcus pyogenes [12]. The same molecule displayed an MIC in [13] of 14.5 µg/mL (≈ 26.5 µM). The “inhibition zone (IZ)” value was determined as 10 mm in assay [3]; 8 mm in the assay with Escherichia coli [4]; 12 mm in the assay with Streptococcus pneumoniae [5]; 10 mm in the assay with Pseudomonas aeruginosa [8]; 9 mm in the assay on Streptococcus agalactiae [10]; 14 mm with Staphylococcus aureus [11]. Also, in the assay with Streptococcus pyogenes [14], the “inhibition zone (IZ)” value came out at 10 mm. Also, in the assay on Candida albicans, the outcome was inactive.

Regarding `O=C(Cn1c2ccccc2c2nc3ccccc3nc21)N1N=C(c2cc3ccccc3o2)CC1c1ccccc1Cl` (stereo not given), the MIC turned out to be 30 µg/mL (≈ 54 µM) with Streptococcus agalactiae [1]; 10 µg/mL (≈ 18 µM) against Staphylococcus aureus [2]; 7 µg/mL (≈ 12.6 µM) in the assay with Streptococcus pneumoniae [6]; 21.5 µg/mL (≈ 38.7 µM) in the assay on Escherichia coli [7]; 17.5 µg/mL (≈ 31.5 µM) in the assay on Pseudomonas aeruginosa [9]; 25 µg/mL (≈ 45 µM) in the assay with Streptococcus pyogenes [12]. The same molecule registered a minimal inhibitory concentration (MIC) in assay [13] of 15 µg/mL (≈ 27 µM). For the same molecule, the “inhibition zone (IZ)” value is 9 mm in [3]; 8 mm in the assay with Escherichia coli [4]; 14 mm with Streptococcus pneumoniae [5]; 9 mm with Pseudomonas aeruginosa [8]; 10 mm in the assay on Streptococcus agalactiae [10]; 11 mm with Staphylococcus aureus [11]. Besides, the “inhibition zone (IZ)” value with Streptococcus pyogenes [14] stood at 12 mm. Further, the outcome in the assay with Candida albicans was inactive.

Turning to `COc1ccc(C2CC(c3cc4ccccc4o3)=NN2C(=O)Cn2c3ccccc3c3nc4ccccc4nc32)c(O)c1` (stereo not given), the MIC was 28 µg/mL (≈ 49.3 µM) in the assay on Streptococcus agalactiae [1]; 9 µg/mL (≈ 15.9 µM) in the assay on Staphylococcus aureus [2]; 5 µg/mL (≈ 8.81 µM) against Streptococcus pneumoniae [6]; 13.5 µg/mL (≈ 23.8 µM) against Escherichia coli [7]; 18.5 µg/mL (≈ 32.6 µM) against Pseudomonas aeruginosa [9]; 26 µg/mL (≈ 45.8 µM) against Streptococcus pyogenes [12]. This molecule came in with an MIC in assay [13] of 14.5 µg/mL (≈ 25.5 µM). The “inhibition zone (IZ)” value in [3] turned out to be 11 mm; in the assay with Escherichia coli [4], 11 mm; in the assay on Streptococcus pneumoniae [5] it was 16 mm; with Pseudomonas aeruginosa [8], 10 mm; in the assay on Streptococcus agalactiae [10], 11 mm; with Staphylococcus aureus [11], 13 mm. Moreover, in the assay with Streptococcus pyogenes [14], the “inhibition zone (IZ)” value is recorded as 14 mm. The result in the assay with Candida albicans was inactive.

On to `O=C(Cn1c2ccccc2c2nc3ccccc3nc21)N1N=C(c2cc3ccccc3o2)CC1c1ccco1` (stereo not given), for which the MIC with Streptococcus agalactiae [1] came to 26.5 µg/mL (≈ 51.8 µM); in the assay on Staphylococcus aureus [2] it was 10.5 µg/mL (≈ 20.5 µM); in the assay on Streptococcus pneumoniae [6], 5.6 µg/mL (≈ 10.9 µM); with Escherichia coli [7], 15 µg/mL (≈ 29.3 µM); with Pseudomonas aeruginosa [9], 21 µg/mL (≈ 41.1 µM); against Streptococcus pyogenes [12] it was 30 µg/mL (≈ 58.6 µM). Moreover, inhibition of growth in assay [13] (MIC) required 16.5 µg/mL (≈ 32.3 µM). For the same molecule, the “inhibition zone (IZ)” value in assay [3] amounted to 9 mm; in the assay with Escherichia coli [4] it was 10 mm; in the assay on Streptococcus pneumoniae [5] it was 14 mm; in the assay on Pseudomonas aeruginosa [8], 8 mm; in the assay with Streptococcus agalactiae [10], 10 mm; in the assay on Staphylococcus aureus [11], 10 mm. The “inhibition zone (IZ)” value with Streptococcus pyogenes [14] worked out at 8 mm. In addition, in the assay with Candida albicans, the outcome was inactive.
